In ChEMBL document CHEMBL1123913, “Discovery and anticonvulsant activity of the potent metabolic inhibitor 4-amino-N-(2,6-dimethylphenyl)-3,5-dimethylbenzamide” (1987):
Activity calls are given as the source filed them. No cut-off for these calls is given here.

How the values were obtained:
Mus musculus [1] = assay: Ataxia or neurological deficit was measured as horizontal screen test(HS) in mice at a dose of 160 mg/kg; NA means Not active; type: functional, organism-based; design: dose 160 mg/kg
Mus musculus [2] = assay: Time taken for peak anticonvulsant effect(TPE) was measured by oral administration to mice; type: functional
Method in brief: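 Fasted mice, four per group, given a range of oral doses in 5% acacia/water. Challenged with corneal electroshock (40 mA, 0.1 s, ac) at 0.5, 1, 2, 3 and 4 h after dosing to find the time of peak anticonvulsant effect.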

Mus musculus [3] = assay: Antagonistic activity against MES (Maximal Electroshock)-induced seizures after oral administration to mice; type: functional
Method in brief: (§1)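 Fasted (90 min) mice dosed orally with a range of doses as suspension in 5% acacia/water. Electroshock 40 mA, 0.1 s, ac, via corneal electrodes at the time of peak effect, using at least four doses, 12 mice per dose. ED50 for prevention of tonic-extensor convulsions by Litchfield–Wilcoxon, with 95% confidence limits.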

Mus musculus [4] = assay: Plasma concentration was determined after 120 min of oral administration in mice; type: functional, organism-based
Method in brief: (§2)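 Three groups of two mice dosed orally at 1.7, 3.5 or 5.6 mg/kg, suspended in 5% acacia. Blood taken by cardiac puncture under methoxyfluorane into heparin, plasma stored at −30 °C. Parent and N-acetyl metabolite measured by C18 HPLC with absorbance detection against plasma standards of 50–2000 ng/mL. Detection limit 25 ng/mL. Mean ± SEM.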

Mus musculus [5] = assay: Effect on Hexobarbitol-Induced sleeping time in mice at a dose of 0 mg/kg peroral administration; type: functional; conditions: route oral
Method in brief: (§3)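 Groups of 10 fasted mice dosed orally in 5% acacia/water. Hexobarbital 100 mg/kg ip, solubilized with stoichiometric NaOH, given 0.5 h later. Sleeping time is loss of righting reflex, to the nearest minute. Reported as mean ± SEM and percent increase over hexobarbital control.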

Mus musculus [6] = assay: Effect on Hexobarbitol-Induced sleeping time in mice at a dose of 6.4 mg/kg peroral administration; type: functional; conditions: route oral; method in brief: as §3
Mus musculus [7] = assay: Plasma concentration was determined after 360 min of oral administration in mice; type: functional, organism-based; method in brief: as §2
Mus musculus [8] = assay: Effect on Hexobarbitol-Induced sleeping time in mice at a dose of 12.8 mg/kg peroral administration; type: functional; conditions: route oral; method in brief: as §3
Mus musculus [9] = species on record: Mus musculus; assay: Ataxia or neurological deficit was measured as horizontal screen test(HS) in mice; type: functional
Method in brief: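 Male CF1 mice (20–25 g), fasted 90 min, given oral doses as suspension in 5% acacia/water, then placed on a 13 cm × 13 cm wire screen. Retested at the time of peak effect with at least four doses and 12 mice per dose. ED50 by Litchfield–Wilcoxon, with 95% confidence limits.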

Mus musculus [10] = assay: Plasma concentration was determined after 30 min of oral administration in mice; type: functional, organism-based; method in brief: as §2
Mus musculus [11] = assay: Effect on Hexobarbitol-Induced sleeping time in mice at a dose of 3.2 mg/kg peroral administration; type: functional; conditions: route oral; method in brief: as §3
Mus musculus [12] = assay: Plasma concentration was determined after 60 min of oral administration in mice; type: functional, organism-based; method in brief: as §2
[13] = Protective index (HS ED50/MES ED50) after oral administration in mice; type: functional
Method in brief: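 Ratio of the horizontal-screen ED50 to the MES ED50. Both come from oral dosing of fasted mice in 5% acacia/water at the time of peak effect and are calculated by Litchfield–Wilcoxon.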

Mus musculus [14] = assay: Plasma concentration was determined after 240 min of oral administration in mice; type: functional, organism-based; method in brief: as §2
Mus musculus [15] = assay: Effect on Hexobarbitol-Induced sleeping time in mice at a dose of 1.6 mg/kg peroral administration; type: functional; conditions: route oral; method in brief: as §3
Mus musculus [16] = assay: Antagonistic activity against MES-induced seizures after oral administration to mice; type: functional; method in brief: as §1
Mus musculus [17] = assay: Effect on Hexobarbitol-Induced sleeping time in mice at a dose of 3.8 mg/kg peroral administration; type: functional; conditions: route oral
Method in brief: (§4)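 Groups of 10 fasted mice dosed orally in 5% acacia/water. Hexobarbital 100 mg/kg ip, solubilized with stoichiometric NaOH, given 1.0 h later. Duration of loss of righting reflex to the nearest minute. Mean ± SEM, percent increase over hexobarbital control, p < 0.05 significance.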

Mus musculus [18] = assay: Effect on Hexobarbitol-Induced sleeping time in mice at a dose of 30.4 mg/kg peroral administration; type: functional; conditions: route oral; method in brief: as §4
Mus musculus [19] = assay: Effect on Hexobarbitol-Induced sleeping time in mice at a dose of 15.2 mg/kg peroral administration; type: functional; conditions: route oral; method in brief: as §4
Mus musculus [20] = assay: Effect on Hexobarbitol-Induced sleeping time in mice at a dose of 7.6 mg/kg peroral administration; type: functional; conditions: route oral; method in brief: as §4
Mus musculus [21] = assay: Ataxia or neurological deficit was measured as horizontal screen test(HS) in mice at the highest dose of 300 mg/kg; NA means Not active; type: functional, organism-based; design: dose 300 mg/kg
Mus musculus [22] = assay: Antagonistic activity against MES(Maximal Electroshock)-induced seizures after oral administration to mice; type: functional; method in brief: as §1

Compound | TPE (Mus musculus [2]) | ED50 (Mus musculus [3]) | Concentration (Mus musculus [4]) | ED50 (Mus musculus [9]) | Concentration (Mus musculus [10]) | Concentration (Mus musculus [12]) | other results
CC(=O)Nc1c(C)cc(C(=O)Nc2c(C)cccc2C)cc1C | 2 h | 170 mg/kg | – | – | – | – | ED50 (Mus musculus [1]): inactive
Cc1cccc(C)c1NC(=O)c1ccc(N)cc1 [AMELTOLIDE] | 0.5 h | 1.7 mg/kg | 656 ng/mL | 23 mg/kg | 1090 ng/mL | 893 ng/mL | Sleeping time (Mus musculus [5]): 59.6 min; Sleeping time (Mus musculus [6]): 75 min; Concentration (Mus musculus [7]): 299 ng/mL; Sleeping time (Mus musculus [8]): 76.4 min; Sleeping time (Mus musculus [11]): 69.3 min; PI [13]: 13; Concentration (Mus musculus [14]): 394 ng/mL; Sleeping time (Mus musculus [15]): 67.9 min
Cc1cc(C(=O)Nc2c(C)cccc2C)ccc1N | 1 h | – | – | 84 mg/kg | – | – | ED50 (Mus musculus [16]): 3.5 mg/kg; Sleeping time (Mus musculus [5]): 66.4 min; Sleeping time (Mus musculus [17]): 85.6 min; Sleeping time (Mus musculus [18]): 133.8 min; Sleeping time (Mus musculus [19]): 85.5 min; Sleeping time (Mus musculus [20]): 97.9 min
CC(=O)Nc1ccc(C(=O)Nc2c(C)cccc2C)cc1C | 1 h | 4.5 mg/kg | 91 ng/mL | 56 mg/kg | 79 ng/mL | 97 ng/mL | –
CC(=O)Nc1ccc(C(=O)Nc2c(C)cccc2C)cc1 | 2 h | 3.8 mg/kg | 545 ng/mL | – | 412 ng/mL | 587 ng/mL | ED50 (Mus musculus [21]): inactive; Concentration (Mus musculus [7]): 225 ng/mL; Concentration (Mus musculus [14]): 425 ng/mL
O=C1NC(=O)C(c2ccccc2)(c2ccccc2)N1 [PHENYTOIN] | 1 h | 9.4 mg/kg | – | 210 mg/kg | – | – | –
Cc1cc(C(=O)Nc2c(C)cccc2C)cc(C)c1N | 1 h | – | 1060 ng/mL | 64 mg/kg | 1480 ng/mL | 1160 ng/mL | ED50 (Mus musculus [22]): 5.6 mg/kg
